Substitutions are numbered along the chain they refer to.
Tests used:
[1] = Half life in rat at 2 mg/kg, po administered as single dose; format: ADME, organism-based; settings: in vivo
Outline: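 Rat, single oral dose of 2 mg/kg given as a suspension in 0.5% methylcellulose. Half-life taken after the oral dose.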

[2] = target: T1, Muscarinic acetylcholine receptor M5 (Homo sapiens, UniProt P08912); experiment: Agonist activity at human muscarinic acetylcholine receptor M5 expressed in CHO cells assessed as increase in calcium mobilization incubated for 10 mins by Fluo-8-AM dye based FLIPR assay; format: cell-based
T1 sequence (P08912 whole entry): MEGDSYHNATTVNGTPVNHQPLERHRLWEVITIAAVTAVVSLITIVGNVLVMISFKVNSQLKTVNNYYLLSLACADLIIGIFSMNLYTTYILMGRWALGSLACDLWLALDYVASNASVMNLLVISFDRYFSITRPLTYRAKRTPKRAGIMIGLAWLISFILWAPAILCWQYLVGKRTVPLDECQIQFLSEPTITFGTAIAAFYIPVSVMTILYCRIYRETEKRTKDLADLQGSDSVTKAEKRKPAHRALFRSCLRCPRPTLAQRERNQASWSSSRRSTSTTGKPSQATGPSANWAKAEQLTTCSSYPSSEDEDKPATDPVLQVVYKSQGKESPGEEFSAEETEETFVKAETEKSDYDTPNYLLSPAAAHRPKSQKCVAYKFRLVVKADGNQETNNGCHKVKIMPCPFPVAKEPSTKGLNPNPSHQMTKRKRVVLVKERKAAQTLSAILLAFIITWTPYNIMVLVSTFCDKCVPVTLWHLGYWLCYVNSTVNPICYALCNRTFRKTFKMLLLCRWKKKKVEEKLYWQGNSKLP
Outline: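 Recombinant functional human M2–M5 assays, each run in agonist and PAM modes at concentrations up to 10 μM.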

[3] = target: T2, Muscarinic acetylcholine receptor M1 (Rattus norvegicus, UniProt P08482); experiment: Positive allosteric modulation of muscarinic acetylcholine receptor M1 in Sprague-Dawley rat brain hippocampal slices assessed as increase in carbachol-induced firing rate at CA1 pyramidal neurons after 10 mins by electrophysiology method
T2 sequence (P08482 whole entry): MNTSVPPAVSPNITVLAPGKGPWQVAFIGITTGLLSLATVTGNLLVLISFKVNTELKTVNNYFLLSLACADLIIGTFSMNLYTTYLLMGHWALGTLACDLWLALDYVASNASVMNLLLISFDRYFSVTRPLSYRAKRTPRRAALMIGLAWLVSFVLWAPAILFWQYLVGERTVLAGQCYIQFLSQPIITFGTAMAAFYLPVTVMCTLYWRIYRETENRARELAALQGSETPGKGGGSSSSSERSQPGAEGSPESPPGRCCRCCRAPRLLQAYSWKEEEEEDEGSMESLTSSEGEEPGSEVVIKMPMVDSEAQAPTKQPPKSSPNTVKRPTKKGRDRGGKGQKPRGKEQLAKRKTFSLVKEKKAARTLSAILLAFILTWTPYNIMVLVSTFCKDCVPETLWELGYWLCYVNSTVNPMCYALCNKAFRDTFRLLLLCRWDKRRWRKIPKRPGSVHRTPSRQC
Outline: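 Rat hippocampal slices; spontaneous action potentials recorded from CA1 pyramidal neurons, read as spike rate. Agonist mode has no carbachol; PAM mode uses an EC20 level of carbachol. Top concentration tested was 3 μM.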

Canis familiaris [4] = experiment: Cholinergic toxicity in dog assessed as salivation at 15 mg/kg, po administered as single dose using spray dried dispersion formulation after 1 hr; format: organism-based, Canis lupus familiaris; settings: in vivo
Outline: (§1)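 Dog single oral dose escalation: 1/sex at 5 mg/kg for each formulation; 1 female at 15 mg/kg. Spray-dried dispersion: 23% drug loading with 0.5% methylcellulose and 100 mM citrate buffer. Clinical signs timed in approximate hours postdose; unbound plasma Cmax.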

[5] = target: T3, Muscarinic acetylcholine receptor M1 (Homo sapiens, UniProt P11229); experiment: Activity at human muscarinic acetylcholine receptor M1 expressed in CHO cells assessed as increase in calcium mobilization incubated for 10 mins by Fluo-8-AM dye based FLIPR assay; format: cell-based
T3 sequence (P11229 whole entry): T2 sequence (P08482 whole entry) with V5A, S254T, S309P, K320R, G337A, V413I

[6] = target: T3, Muscarinic acetylcholine receptor M1; experiment: (§2) Ratio of positive allosteric modulation of human muscarinic acetylcholine receptor M1 expressed in CHO cells assessed as increase in acetylcholine-induced calcium mobilization by measuring functional co-operativity with acetylcholine to Kb human muscarinic acetylcholine receptor M1 expressed in CHO cells assessed as increase in calcium mobilization; format: ADME, cell-based
[7] = target: T3, Muscarinic acetylcholine receptor M1; experiment: as §2, with “beta-arrestin recruitment” for “calcium mobilization”, “Kb for” for “Kb”; format: ADME, cell-based
Plasma = experiment: Unbound plasma concentration in amphetamine-induced hyperlocomotion C57BL/6 mouse at 3.2 mg/kg, sc measured after 1 hr by LC-MS/MS analysis; format: ADME, organism-based; settings: in vivo
Outline: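 Satellite group of C57BL/6 mice from the amphetamine-stimulated locomotor study, N = 2/dose at 0.32, 1 and 3.2 mg/kg. Dosed sc as a solution in 10/90 Cremophor/water. Unbound plasma and brain concentrations measured at T = 1 h.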

Rattus norvegicus [8] = experiment: Unbound AUC (0 to 24 hrs) in rat plasma at 5 mg/kg, po administered as single dose; format: ADME, organism-based; settings: in vivo
Outline: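 Rats (3/sex/dose) dosed orally once, 1 or 5 mg/kg as a 0.5% methylcellulose suspension.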

Rattus norvegicus [9] = experiment: Toxicity in rat assessed as convulsions at 45 mg/kg, po administered as single dose after 1 to 6 hrs; format: organism-based; settings: in vivo
Canis familiaris [10] = experiment: Cholinergic toxicity in dog assessed as watery stool at 5 mg/kg, po administered as single dose using shydroxypropyl cellulose/docusate sodium formulation after 0.5 to 1.3 hrs; format: organism-based, Canis lupus familiaris; settings: in vivo
Outline: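 Single-dose oral dose-escalation study, 1 dog/sex/dose. The 5 mg/kg dose was given as a nanosuspension in hydroxypropyl cellulose SL with 0.05% docusate sodium in purified water. Cholinergic clinical signs were recorded at approximate hours postdose, alongside unbound plasma Cmax.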

Canis familiaris [11] = experiment: Toxicity in dog assessed as convulsion at 15 mg/kg, po administered as single dose using spray dried dispersion formulation after 1.2 hrs; format: organism-based, Canis lupus familiaris; settings: in vivo; outline: as §1
Canis familiaris [12] = experiment: Cholinergic toxicity in dog assessed as increased activity at 15 mg/kg, po administered as single dose using spray dried dispersion formulation after 1 hr; format: organism-based, Canis lupus familiaris; settings: in vivo; outline: as §1
Canis familiaris [13] = experiment: Toxicity in dog assessed as vocalization at 15 mg/kg, po administered as single dose using spray dried dispersion formulation after 1 hr; format: organism-based, Canis lupus familiaris; settings: in vivo

SMILES: Cc1cc2c(cc1Cc1ccc(-c3cocn3)cc1)C(=O)N([C@H]1CCOC[C@@H]1O)C2
- half-life [1]: 6.7 h
- EC50 [2]: > 10 µM
- Activity [3]: Dose-dependent effect
- Activity (Canis familiaris [4]): Toxic
- Kb [5]: 3 µM
- Ratio [6]: 70
- Ratio [7]: 100
- Cp(f) (Plasma): 130 nM
- fAUC (Rattus norvegicus [8]): 4.927 µM·h
- Activity (Rattus norvegicus [9]): Toxic
- Activity (Canis familiaris [10]): Toxic
- Activity (Canis familiaris [11]): Toxic
- Activity (Canis familiaris [12]): Toxic
- Activity (Canis familiaris [13]): Toxic

Source: ChEMBL document CHEMBL4017487, “Design and Synthesis of γ- and δ-Lactam M1 Positive Allosteric Modulators (PAMs): Convulsion and Cholinergic Toxicity of an M1-Selective PAM with Weak Agonist Activity” (J Med Chem, 2017)
